Results on 14 compounds are retold here after PubChem BioAssay.

SMILES strings stand for the structures. Calls of active or inactive are those of the source.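 How the source made its calls, unless noted: active means viability at or below 10% of carrier control in both of two separate runs; inconclusive means viability at or below 10% in only one of the two runs; inactive means the rest.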

Test [1] is described as follows: reducers of endogenous Her2 protein level, primary screen, SKBR3 breast tumor cells, AlphaScreen, ATP viability (AID 461;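 active means Her2 level under about 52% in both replicate screens, with viability over 70% of control, limit read from the data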;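 on Her2 level: lower value means less Her2 protein in the cells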;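 on viability: percent of carrier control wells set as 100% viability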). The note with it: 18-24 h, measured here: SKBR3 viability, ATP luminescence, at 10 µM. (In general: In Alpha technology, singlet oxygen from a donor bead excites a nearby acceptor bead.)
In test [2] the target is Receptor tyrosine-protein kinase erbB-2 (Homo sapiens) (UniProt P04626). Described as above. The settings on record: 18-24 h, at 10 µM, stronger effect = lower value.
A short description of test [3]: SK-BR-3 cell growth inhibitors, pilot screen, 24 h, human (AID 572).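 Further: compound exposure lasted between 18 and 24 h rather than exactly 24 h; 100% = carrier-treated control wells.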 The note with it: SK-BR-3 viability, CellTiter-Glo luminescence, at 10 µM, stronger effect = lower value. On the technique in general: In ATP-based viability assays light output follows the ATP content of the culture.
Test [4] in a line: HUVEC growth inhibition – cell-based, human, primary screen (AID 575;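 active means viability at or below 30% in both replicate assays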;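 further: 100% = median of untreated cell wells with 0.1% DMSO on each plate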). The settings on record: HUVEC proliferation, CellTiter-Glo luminescence, 72 h; at 10 µM; stronger effect = lower value. A digest of the protocol:
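System – primary HUVEC, no more than 12 passages · Medium – Low-serum (2% FBS) EBM, supplemented · Times – 72 h exposure, 37 °C, 5% CO2, 30 min RT equilibration · Measured by – luminescent ATP assay · Read-out – % viability relative to median vehicle-well signal on each plate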

Test [5] can be described thus: growth inhibitors of H69AR lung tumor, primary screen, human, duplicate replicates (AID 580;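 active means viability at or under a set limit in both replicates, limit being median viability minus 3 SD, cut at about 48% in these data, passing the limit was not always enough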;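 further: 100% = mean luminescence of untreated wells and 0% = no signal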). The note with it: H69AR lung tumor cells viability, ATP luminescence, 72 h; at 10 µM; stronger effect = lower value.
Test [6] can be described thus: reversal of MRP1-mediated doxorubicin resistance, pilot screen, H69AR cells, doxorubicin co-treatment (AID 601;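 active means viability loss from added drug above about 55%, and viability with drug at most 40%, in both replicates, limit read from the data, passing the limit was not always enough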). The note with it: CellTiter-Glo, 72 h, at 10 µM; for differential viability (reversal): stronger effect = higher value.
Test [7] in a line: 384-well plate pilot, post-Golgi transport modulator project, inhibition of yeast transport mutant growth (AID 636; in the data active means inhibition above about 31%). The note with it: absorbance 615 nm, about 18 h, stronger effect = higher value.
A short description of test [8]: growth suppression of yeast trafficking mutant, preliminary HTS, modulators of trafficking downstream of Golgi apparatus project, 1536-format plate, OD 615 nm (AID 637; in the data active means inhibition above about 30%). The settings on record: yeast transport mutant growth, absorbance 615 nm, 18 h; stronger effect = higher value.
Setting [9] is: H69AR cells + 2 uM doxorubicin, measured here: viability with 2 uM doxorubicin, stronger effect = lower value.
Where [10] appears, read: H69AR cells, compound alone cytotoxicity.

Chain of Receptor tyrosine-protein kinase erbB-2 (Homo sapiens) (P04626 whole entry, looked up): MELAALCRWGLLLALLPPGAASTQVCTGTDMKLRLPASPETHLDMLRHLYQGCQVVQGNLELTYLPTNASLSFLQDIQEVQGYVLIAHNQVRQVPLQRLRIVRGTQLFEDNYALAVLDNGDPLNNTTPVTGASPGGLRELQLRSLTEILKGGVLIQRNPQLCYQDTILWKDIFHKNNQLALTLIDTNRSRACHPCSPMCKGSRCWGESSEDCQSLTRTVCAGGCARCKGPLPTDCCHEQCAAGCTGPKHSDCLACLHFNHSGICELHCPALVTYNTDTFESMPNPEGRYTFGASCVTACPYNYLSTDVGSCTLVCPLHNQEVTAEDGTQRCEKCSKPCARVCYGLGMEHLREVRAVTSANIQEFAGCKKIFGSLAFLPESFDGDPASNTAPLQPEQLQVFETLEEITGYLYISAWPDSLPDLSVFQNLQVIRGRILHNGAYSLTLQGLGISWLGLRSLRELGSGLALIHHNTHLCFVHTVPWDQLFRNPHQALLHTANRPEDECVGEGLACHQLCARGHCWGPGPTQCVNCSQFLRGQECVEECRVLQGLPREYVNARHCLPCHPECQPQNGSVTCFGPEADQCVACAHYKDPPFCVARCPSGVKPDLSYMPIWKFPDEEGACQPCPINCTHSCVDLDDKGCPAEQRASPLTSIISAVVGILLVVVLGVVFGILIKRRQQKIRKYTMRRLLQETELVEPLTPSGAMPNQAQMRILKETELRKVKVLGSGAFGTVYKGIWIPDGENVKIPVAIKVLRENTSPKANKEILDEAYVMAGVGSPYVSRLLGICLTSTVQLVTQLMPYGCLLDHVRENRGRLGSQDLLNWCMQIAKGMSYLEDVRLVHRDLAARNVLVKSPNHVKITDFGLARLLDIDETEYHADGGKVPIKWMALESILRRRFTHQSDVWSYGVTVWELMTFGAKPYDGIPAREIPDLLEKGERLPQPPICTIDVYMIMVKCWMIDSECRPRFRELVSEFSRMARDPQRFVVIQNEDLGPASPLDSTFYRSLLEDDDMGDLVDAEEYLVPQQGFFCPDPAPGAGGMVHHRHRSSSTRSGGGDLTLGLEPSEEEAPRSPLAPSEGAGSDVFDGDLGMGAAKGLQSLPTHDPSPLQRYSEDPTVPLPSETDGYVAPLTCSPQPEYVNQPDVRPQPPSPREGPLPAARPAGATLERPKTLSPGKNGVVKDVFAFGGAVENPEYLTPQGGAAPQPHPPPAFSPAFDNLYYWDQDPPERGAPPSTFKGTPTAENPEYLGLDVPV

Consider `Cc1cccc(C)c1NC(=O)CS(=O)CC(=O)NC1CCCc2ccccc21` (stereo not given), for which the viability in test [1] is 96.5%; in test [3] it was 96.5% (inactive); in test [4], 103% (inactive); in test [5], 88.7% (inactive); in test [6] (setting [9]) it was 92.3%; in test [6] (setting [10]), 88.7%. For the same compound, in test [2], the Her2 level is 82.5% (inactive). Further, the differential viability (reversal) in test [6] (H69AR cells + 2 uM doxorubicin) is -3.62% (inactive). Further, the inhibition in test [7] is -6.8% (inactive); in test [8], -4.59% (inactive).
For `c1ccc(CCn2nnnc2CN2CCN(C3CCCC3)CC2)cc1`, the viability in test [1] was 97.5%; in test [3], 97.5% (inactive); in test [4] it was 109% (inactive); in test [5] it was 107% (inactive); in test [6] (setting [9]), 87.5%; in test [6] (setting [10]) it was 107%. Moreover, in test [2], the Her2 level was 95% (inactive). The differential viability (reversal) in test [6] (H69AR cells + 2 uM doxorubicin) was 19.1% (inactive). In addition, the inhibition was 2.03% (inactive) in test [7] and -6.51% (inactive) in test [8].
As to `O=c1[nH]cnc2c1C1(CCCC1)Cc1ccccc1-2`, the viability in test [1] was 95.5%; in test [3], 95.5% (inactive); in test [4] it was 93.1% (inactive); in test [5] it was 100% (inactive); in test [6] (setting [9]) it was 88.7%; in test [6] (setting [10]) it was 100%. The Her2 level in test [2] is 90% (inactive). The differential viability (reversal) in test [6] (H69AR cells + 2 uM doxorubicin) is 11.5% (inactive). In addition, the inhibition is -0.26% (inactive) in test [7] and -0.5% (inactive) in test [8].
In the case of `COc1ccccc1NC(=O)c1ccc(NC(=O)CSc2nnnn2C)cc1`, the viability in test [1] is 92%; in test [3] it was 92% (inactive); in test [4] it was 84% (inactive); in test [5] it was 13.1% (active); in test [6] (setting [9]), 38.7%; in test [6] (setting [10]) it was 13.1%. In test [2], the Her2 level is 96% (inactive). Also, the differential viability (reversal) in test [6] (H69AR cells + 2 uM doxorubicin) was -25.5% (inactive). For the same compound, the values for the inhibition in test [7] and in test [8] were -6% (inactive) and -2.13% (inactive), respectively.
For the compound `CC1Cc2ccccc2N1S(=O)(=O)c1cccc(C(=O)OCC(=O)NC2CCS(=O)(=O)C2)c1` (stereo not given), the viability in test [1] was 88%; in test [3], 88% (inactive); in test [4], 89.1% (inactive); in test [5], 97.2% (inactive); in test [6] (setting [9]) it was 84.9%; in test [6] (setting [10]), 97.2%. The Her2 level in test [2] was 82.5% (inactive). Moreover, the differential viability (reversal) in test [6] (H69AR cells + 2 uM doxorubicin) was 12.3% (inactive). The inhibition is -6.4% (inactive) in test [7] and -3.61% (inactive) in test [8].
On to `CCOC(=O)N1CCN(C(=O)COc2ccc(S(=O)(=O)NC3CCCCC3)cc2C)CC1`, for which the viability in test [1] is 112%; in test [3], 112% (inactive); in test [4], 80.9% (inactive); in test [5] it was 98.9% (inactive); in test [6] (setting [9]), 98.5%; in test [6] (setting [10]) it was 98.9%. Also, the Her2 level in test [2] is 110% (inactive). For the same compound, in test [6] (H69AR cells + 2 uM doxorubicin), the differential viability (reversal) was 0.31% (inactive). The figures for the inhibition in test [7] and in test [8] were -0.4% (inactive) and -1.31% (inactive), respectively.
On to `CC1CN(S(=O)(=O)c2cccc(C(=O)OCc3cc(=O)oc4cc(O)ccc34)c2)CC(C)O1` (stereo not given), for which the viability in test [1] was 80.5%; in test [3] it was 80.5% (inactive); in test [4] it was 61.1% (inactive); in test [5] it was 78.2% (inactive); in test [6] (setting [9]) it was 62.1%; in test [6] (setting [10]), 78.2%. For the same compound, the Her2 level in test [2] was 87% (inactive). Moreover, the differential viability (reversal) in test [6] (H69AR cells + 2 uM doxorubicin) is 16.1% (inactive). The inhibition in test [7] is -6% (inactive); in test [8], -4.43% (inactive).
On to `Cn1c(=O)c2c(nc(SCC(=O)O)n2Cc2cccc(C(F)(F)F)c2)n(C)c1=O`, for which the viability in test [1] was 97.5%; in test [3], 97.5% (inactive); in test [4], 94.7% (inactive); in test [5], 95.6% (inactive); in test [6] (setting [9]), 90.2%; in test [6] (setting [10]), 95.6%. Further, in test [2], the Her2 level is 84% (inactive). Also, the differential viability (reversal) in test [6] (H69AR cells + 2 uM doxorubicin) is 5.41% (inactive). Also, the values for the inhibition in test [7] and in test [8] were -4.67% (inactive) and 0.81% (inactive), respectively.
With `COc1cc(CN2CCN(C(=O)CC(C)C)CC2)cc(OC)c1O`, the viability was 114% in test [1]; 114% (inactive) in test [3]; 103% (inactive) in test [4]; 102% (inactive) in test [5]; 96.8% in test [6] (setting [9]); 102% in test [6] (setting [10]). The Her2 level in test [2] is 93.5% (inactive). Further, the differential viability (reversal) in test [6] (H69AR cells + 2 uM doxorubicin) is 5.74% (inactive). Moreover, the results for the inhibition in test [7] and in test [8] were -1.04% (inactive) and -4.6% (inactive), respectively.
`CCOCCCNc1ncnc2c1[nH]c1ccccc12`: the viability is 99% in test [1]; 99% (inactive) in test [3]; 89.5% (inactive) in test [4]; 90.3% (inactive) in test [5]; 104% in test [6] (setting [9]); 90.3% in test [6] (setting [10]). The Her2 level in test [2] was 96.5% (inactive). Also, the differential viability (reversal) in test [6] (H69AR cells + 2 uM doxorubicin) was -13.3% (inactive). In addition, the values for the inhibition in test [7] and in test [8] were -2.63% (inactive) and 1.31% (inactive), respectively.
Regarding `Cc1ccc(C(=O)N2CCCC(c3nc4c(nnn4Cc4ccccc4)c(=O)[nH]3)C2)cc1` (stereo not given), the viability is 80.5% in test [1]; 80.5% (inactive) in test [3]; 110% (inactive) in test [4]; 83.4% (inactive) in test [5]; 58.9% in test [6] (setting [9]); 83.4% in test [6] (setting [10]). Moreover, the Her2 level in test [2] was 105% (inactive). The differential viability (reversal) in test [6] (H69AR cells + 2 uM doxorubicin) was 24.5% (inactive). Besides, the inhibition in test [7] is -3.08% (inactive); in test [8], 7.33% (inactive).
Consider `O=C(NCc1ccccn1)c1cccs1`, for which the viability in test [1] was 97%; in test [3], 97% (inactive); in test [4] it was 92.4% (inactive); in test [5], 105% (inactive); in test [6] (setting [9]), 92.8%; in test [6] (setting [10]) it was 105%. Besides, the Her2 level in test [2] is 80.5% (inactive). Further, the differential viability (reversal) in test [6] (H69AR cells + 2 uM doxorubicin) is 11.9% (inactive). In addition, the values for the inhibition in test [7] and in test [8] were -7.43% (inactive) and 4.1% (inactive), respectively.
Consider `Cc1cccc(N=C2NC(=O)CS2)c1C`, for which the viability in test [1] was 108%; in test [3], 108% (inactive); in test [4] it was 87.1% (inactive); in test [5] it was 91.9% (inactive); in test [6] (setting [9]), 88.3%; in test [6] (setting [10]), 91.9%. For the same compound, the Her2 level in test [2] is 80% (inactive). Further, the differential viability (reversal) in test [6] (H69AR cells + 2 uM doxorubicin) is 3.6% (inactive). Moreover, the figures for the inhibition in test [7] and in test [8] were 0.4% (inactive) and -0.81% (inactive), respectively.
On to `Cc1cc(C)c2c(n1)sc1c(N3CCOCC3)ncnc12`, for which the viability in test [1] was 91%; in test [3] it was 91% (inactive); in test [4], 25.4% (active); in test [5], 76.6% (inactive); in test [6] (setting [9]) it was 75.7%; in test [6] (setting [10]), 76.6%. The Her2 level in test [2] is 90% (inactive). Further, in test [6] (H69AR cells + 2 uM doxorubicin), the differential viability (reversal) was 0.885% (inactive). In addition, the values for the inhibition in test [7] and in test [8] were -6.35% (inactive) and 0.67% (inactive), respectively.

As a reminder, the viability is a read-out of living cells in per cent, often relative to untreated cells. One may read the inhibition as the change of the read-out against control, counted positive when it falls.
